Measurements pooled from the literature.
Compare with care: the assays were run in different laboratories. Converted amounts (≈) assume the structure as drawn.

SMILES	organism	test	test system	setting	endpoint	result
CC1=C(Cn2ccnn2)C(=O)c2ccccc2C1=O	Schistosoma mansoni	parasite growth		72 h, larva	IC50	1050 nM
O=C1/C(=C/c2ccc3ccccc3c2O)NC(=S)N1c1ccccc1	Fusarium solani	microbial growth, broth dilution			MIC	20 µg/mL (≈ 57.7 µM)
CC1=C(Cn2cncn2)C(=O)c2ccccc2C1=O	Schistosoma mansoni	parasite growth		72 h, larva	IC50	900 nM
COc1cc(NC(=O)Cn2ccc3ccc(-c4nnc(C)o4)cc32)cc(OC)c1OC	Plasmodium knowlesi	parasite growth, SYBR Green		30 h, blood stage	EC50	200 to 660 nM
CC1=C(Cn2ccnc2[N+](=O)[O-])C(=O)c2ccccc2C1=O	Schistosoma mansoni	parasite growth		72 h, larva	IC50	1030 nM
CC(=O)N1CCN(c2ccc(OCC3COC(Cn4ccnc4)(c4ccc(Cl)cc4Cl)O3)cc2)CC1 (stereo not drawn)	Pichia kudriavzevii	microbial growth, broth dilution	ATCC14243	48 h	MIC	8 µg/mL (≈ 15.1 µM)
Clc1ccc(COC(Cn2ccnc2)c2ccc(Cl)cc2Cl)c(Cl)c1 (stereo not drawn)	Pichia kudriavzevii	microbial growth, broth dilution			MIC80	0.5 µg/mL (≈ 1.2 µM)
C#CCOC(=O)ON=C1C=CC(=C(C#N)c2ccccc2)C=C1	Pichia kudriavzevii	microbial growth, broth dilution	ATCC14243	48 h	MIC	16 µg/mL (≈ 52.6 µM)
O=C(Nc1cccc(Cl)c1)c1ccc(COC(Cn2ccnc2)c2ccc(Cl)cc2Cl)cc1 (stereo not drawn)	Pichia kudriavzevii	microbial growth, broth dilution			MIC80	0.25 µg/mL (≈ 0.499 µM)
C=CC(=O)ON=C1C=CC(=C(C#N)c2ccccc2)C=C1	Pichia kudriavzevii	microbial growth, broth dilution	ATCC14243	48 h	MIC	16 µg/mL (≈ 57.9 µM)
CCn1c(=O)c(-c2cc[nH]n2)cc2c(C)nc(N)nc21	Enterovirus A	viral replication, inhibitor, qPCR	RD, EV71		IC50	158 nM
N#CC(=C1C=CC(=NOC(=O)OCc2ccccc2)C=C1)c1ccccc1	Pichia kudriavzevii	microbial growth, broth dilution	ATCC14243	48 h	MIC	128 µg/mL (≈ 359 µM)
CC1=C(Cn2cc(C(C)(C)O)nn2)C(=O)c2ccccc2C1=O	Schistosoma mansoni	parasite growth		72 h, larva	IC50	1050 nM
O=C(Nc1ccc2ccccc2c1)c1ccc(COC(Cn2ccnc2)c2ccc(Cl)cc2Cl)cc1 (stereo not drawn)	Pichia kudriavzevii	microbial growth, broth dilution			MIC80	32 µg/mL (≈ 62 µM)
CC1=C(Cn2cc(CN3CCNCC3)nn2)C(=O)c2ccccc2C1=O	Schistosoma mansoni	parasite growth		72 h, larva	IC50	930 nM
CCON=C1C=CC(=C(C#N)c2ccccc2)C=C1	Pichia kudriavzevii	microbial growth, broth dilution	ATCC14243	48 h	MIC	256 µg/mL (≈ 1020 µM)
O=C(Nc1ccc(F)cc1F)c1ccc(COC(Cn2ccnc2)c2ccc(Cl)cc2Cl)cc1 (stereo not drawn)	Pichia kudriavzevii	microbial growth, broth dilution			MIC80	0.03 µg/mL (≈ 0.0597 µM)
CC1=C(Cc2cn(CCN3CCNCC3)nn2)C(=O)c2ccccc2C1=O	Schistosoma mansoni	parasite growth		72 h, larva	IC50	1670 nM
OC(Cn1cncn1)(Cn1cncn1)c1ccc(F)cc1F	Pichia kudriavzevii	microbial growth, broth dilution			MIC80	16 µg/mL (≈ 52.2 µM)
CC(=O)ON=C1C=CC(=C(C#N)c2ccccc2)C=C1	Pichia kudriavzevii	microbial growth, broth dilution	ATCC14243	48 h	MIC	16 µg/mL (≈ 60.5 µM)
O=C(Nc1ccc(F)cc1)c1ccc(COC(Cn2ccnc2)c2ccc(Cl)cc2Cl)cc1 (stereo not drawn)	Pichia kudriavzevii	microbial growth, broth dilution			MIC80	0.06 µg/mL (≈ 0.124 µM)
CC1=C(Cc2cn(CCN3CCC(F)(F)CC3)nn2)C(=O)c2ccccc2C1=O	Schistosoma mansoni	parasite growth		72 h, larva	IC50	1600 nM
C#CCON=C1C=CC(=C(C#N)c2ccccc2)C=C1	Pichia kudriavzevii	microbial growth, broth dilution	ATCC14243	48 h	MIC	32 µg/mL (≈ 123 µM)
O=C(Nc1cccc2ccccc12)c1ccc(COC(Cn2ccnc2)c2ccc(Cl)cc2Cl)cc1 (stereo not drawn)	Pichia kudriavzevii	microbial growth, broth dilution			MIC80	16 µg/mL (≈ 31 µM)
